Here are results for four compounds from ChEMBL document CHEMBL1671834, “Novel 3-aryl indoles as progesterone receptor antagonists for uterine fibroids” (ACS Med Chem Lett, 2011).

Assay [1] has as its target T1, Progesterone receptor (Homo sapiens, UniProt P06401).
T1 sequence (P06401 whole entry): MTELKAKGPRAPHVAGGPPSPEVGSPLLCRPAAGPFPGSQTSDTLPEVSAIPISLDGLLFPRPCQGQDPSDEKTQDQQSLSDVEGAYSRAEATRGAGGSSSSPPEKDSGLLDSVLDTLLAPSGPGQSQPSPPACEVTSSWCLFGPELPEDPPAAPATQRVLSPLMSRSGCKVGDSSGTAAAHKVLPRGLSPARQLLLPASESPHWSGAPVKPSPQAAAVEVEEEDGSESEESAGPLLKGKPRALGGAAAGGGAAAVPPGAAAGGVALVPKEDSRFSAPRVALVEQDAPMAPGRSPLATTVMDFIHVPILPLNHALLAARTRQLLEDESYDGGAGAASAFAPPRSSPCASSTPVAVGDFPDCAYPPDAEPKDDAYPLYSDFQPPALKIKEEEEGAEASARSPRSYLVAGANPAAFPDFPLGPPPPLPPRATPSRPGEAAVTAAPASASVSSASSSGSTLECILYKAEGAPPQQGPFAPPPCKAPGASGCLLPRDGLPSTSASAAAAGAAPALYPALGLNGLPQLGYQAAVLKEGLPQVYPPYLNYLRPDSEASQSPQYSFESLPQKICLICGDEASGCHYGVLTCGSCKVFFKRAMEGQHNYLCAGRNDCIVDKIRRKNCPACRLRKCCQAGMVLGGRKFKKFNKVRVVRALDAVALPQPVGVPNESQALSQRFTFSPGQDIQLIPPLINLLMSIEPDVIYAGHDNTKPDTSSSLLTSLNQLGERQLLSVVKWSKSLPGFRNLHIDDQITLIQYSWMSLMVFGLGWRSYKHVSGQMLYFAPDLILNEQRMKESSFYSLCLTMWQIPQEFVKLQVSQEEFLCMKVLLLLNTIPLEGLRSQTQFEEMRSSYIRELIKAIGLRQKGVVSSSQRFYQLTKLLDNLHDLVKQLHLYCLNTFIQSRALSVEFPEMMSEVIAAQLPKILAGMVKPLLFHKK
The assay is described as follows: Displacement of [3H]methyltrienolone from human progesterone receptor expressed in HEK293 cells. The assay is classed as cell-based. In short, it runs like this:
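Competitive binding to recombinant full-length human receptors against tritium-labelled standards. Values are geometric means of at least duplicate determinations.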
In general terms: Displacement assays read how much labelled ligand stays bound in the presence of the test substance.

The target in the next assay is T2, Androgen receptor (Homo sapiens, UniProt P10275).
T2 sequence (P10275 whole entry): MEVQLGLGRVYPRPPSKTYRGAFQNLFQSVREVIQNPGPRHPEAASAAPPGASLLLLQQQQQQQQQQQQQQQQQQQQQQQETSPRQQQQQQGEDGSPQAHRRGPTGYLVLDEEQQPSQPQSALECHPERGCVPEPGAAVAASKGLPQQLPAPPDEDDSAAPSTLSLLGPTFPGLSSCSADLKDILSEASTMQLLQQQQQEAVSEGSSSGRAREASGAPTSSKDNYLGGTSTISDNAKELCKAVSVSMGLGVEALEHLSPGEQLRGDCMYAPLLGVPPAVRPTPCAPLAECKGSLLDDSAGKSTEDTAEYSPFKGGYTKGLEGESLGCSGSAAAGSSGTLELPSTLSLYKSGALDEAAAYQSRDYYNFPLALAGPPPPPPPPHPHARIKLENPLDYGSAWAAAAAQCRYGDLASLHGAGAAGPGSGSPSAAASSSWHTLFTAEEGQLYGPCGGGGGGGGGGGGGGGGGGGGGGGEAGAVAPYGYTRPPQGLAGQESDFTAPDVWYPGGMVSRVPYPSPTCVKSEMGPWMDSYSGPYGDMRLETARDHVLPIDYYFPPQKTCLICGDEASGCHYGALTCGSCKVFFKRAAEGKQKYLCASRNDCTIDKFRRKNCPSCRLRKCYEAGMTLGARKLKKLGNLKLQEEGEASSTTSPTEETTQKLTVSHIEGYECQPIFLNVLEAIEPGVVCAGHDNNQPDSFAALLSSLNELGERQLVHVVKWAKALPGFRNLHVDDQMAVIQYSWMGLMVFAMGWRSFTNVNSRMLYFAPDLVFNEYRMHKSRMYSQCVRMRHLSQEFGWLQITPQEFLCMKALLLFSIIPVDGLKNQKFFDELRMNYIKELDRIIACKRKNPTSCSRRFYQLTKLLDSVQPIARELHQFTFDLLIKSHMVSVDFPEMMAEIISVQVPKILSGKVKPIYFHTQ
The assay is described as follows: Displacement of [3H]methyltrienolone from human androgen receptor expressed in HEK293 cells. The assay is classed as cell-based.

For assay [2], the target named is T1, Progesterone receptor. The assay is described as follows: Antagonist activity at human progesterone receptor expressed in HEK293 cells assessed as inhibition of […]-induced transcriptional activity by GRE-driven luciferase reporter gene assay. The assay is classed as functional, cell-based. In short, it runs like this:
(§1)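 Transcription assay in HEK293 cells cotransfected with full-length human receptor. Values are geometric means of at least duplicate determinations.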

Assay [3] concerns the target T3, Progesterone receptor (Homo sapiens) (UniProt P06401).
T3 sequence (whole entry): T1 sequence (P06401 whole entry)
The assay can be described thus: Antagonist activity at human progesterone receptor expressed in HEK293 cells assessed as inhibition of […]-induced transcriptional activity by GRE-driven luciferase reporter gene assay relative to untreated control. Also on record: concentration or dose not given beside the values. Format: functional, cell-based. Particulars: concentration not given here. In short, it runs like this: as §1
(In general: In a reporter assay the amount or activity of a reporter protein is the signal.)

Assay [4] addresses T4, Mineralocorticoid receptor (Homo sapiens) (UniProt P08235).
T4 sequence (whole entry): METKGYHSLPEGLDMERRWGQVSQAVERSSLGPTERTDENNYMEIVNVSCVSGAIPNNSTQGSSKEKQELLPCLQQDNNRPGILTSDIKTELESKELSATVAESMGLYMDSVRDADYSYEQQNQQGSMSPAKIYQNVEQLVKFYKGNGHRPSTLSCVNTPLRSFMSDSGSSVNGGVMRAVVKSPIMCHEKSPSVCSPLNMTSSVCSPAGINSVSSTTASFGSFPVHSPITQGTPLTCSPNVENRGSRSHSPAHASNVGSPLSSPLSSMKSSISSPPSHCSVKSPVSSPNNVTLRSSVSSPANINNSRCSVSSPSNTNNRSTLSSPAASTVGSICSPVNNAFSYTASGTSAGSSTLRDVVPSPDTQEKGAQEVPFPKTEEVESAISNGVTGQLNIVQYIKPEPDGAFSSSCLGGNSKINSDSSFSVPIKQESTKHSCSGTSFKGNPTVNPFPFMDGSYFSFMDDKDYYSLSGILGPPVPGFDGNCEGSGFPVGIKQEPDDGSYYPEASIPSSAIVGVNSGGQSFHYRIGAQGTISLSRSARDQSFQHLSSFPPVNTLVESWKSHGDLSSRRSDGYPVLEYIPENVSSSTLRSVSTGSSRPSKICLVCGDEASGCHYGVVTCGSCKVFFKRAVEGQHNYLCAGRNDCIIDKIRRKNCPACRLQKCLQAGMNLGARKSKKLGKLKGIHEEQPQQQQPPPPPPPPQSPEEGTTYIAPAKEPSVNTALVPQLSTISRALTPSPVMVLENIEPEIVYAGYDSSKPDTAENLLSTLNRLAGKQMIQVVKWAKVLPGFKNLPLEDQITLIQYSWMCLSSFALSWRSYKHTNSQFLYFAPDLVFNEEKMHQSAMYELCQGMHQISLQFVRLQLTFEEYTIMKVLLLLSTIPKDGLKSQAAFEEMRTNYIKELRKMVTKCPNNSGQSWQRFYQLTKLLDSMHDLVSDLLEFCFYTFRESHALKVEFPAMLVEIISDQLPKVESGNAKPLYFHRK
The assay is described as follows: Antagonist activity at human mineralocorticoid receptor expressed in HEK293 cells assessed as inhibition of […]-induced transcriptional activity by GRE-driven luciferase reporter gene assay relative to untreated control. Format: functional, cell-based. Also on record: concentration or dose not given beside the values. The note with it: concentration not given here. In short, it runs like this:
as §1

Another assay has as its system Rattus norvegicus. The assay is described as follows: Antagonist activity at progesterone receptor in orally dosed ovariectomized Sprague-Dawley rat assessed as reversal of R5020-induced down-regulation of estradiol-induced increase in complement 3 mRNA expression by C3 rat uterine assay. Format: functional. The note with it: po. Summed up:
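Ovariectomized rats dosed orally (mg/kg dose response). Estrogen (E2, 0.05 mg/kg) induces complement C3 mRNA in uterus. Progestin R5020 (0.1 mg/kg) down-regulates it. Read-out is reversal of the R5020 effect, expressed as fold over asoprisnil (5 mg/kg). ED50 derived from the dose response.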

The subject of assay [5] is Oryctolagus cuniculus. The assay is described as follows: Antagonist activity at progesterone receptor in estrogen-primed immature New Zealand White rabbit assessed as inhibition of progesterone-induced endometrial transformation at 1 mg/kg, sc by McPhail assay. Also on record: dose 1 mg/kg. Format: functional, organism-based. Summed up:
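Immature rabbits primed with estrogen, given progesterone 1 mg/kg with test compound at various sc doses. Endometrial transformation scored by McPhail Index.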

In assay [6] the test system is Oryctolagus cuniculus. The assay can be described thus: Agonist activity at progesterone receptor in estrogen-primed immature New Zealand White rabbit assessed as stimulation of progesterone-induced endometrial transformation at 30 mg/kg, sc by McPhail assay. The assay is classed as functional, organism-based. The arrangement: dose 30 mg/kg. Summed up: (§2)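 Immature rabbits primed with estrogen, dosed sc without progesterone. Endometrial transformation scored by McPhail Index.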

Assay [7] concerns Oryctolagus cuniculus. The assay is described as follows: Agonist activity at progesterone receptor in sc dosed estrogen-primed immature New Zealand White rabbit assessed as stimulation of progesterone-induced endometrial transformation by McPhail assay. The assay is classed as functional, organism-based. In short, it runs like this: as §2

Activity calls are given as the source filed them. No cut-off for these calls is given here.

For the compound `C[C@](c1ccc(F)cc1F)(c1c[nH]c2c(NS(C)(=O)=O)cccc12)C1CC1`, the Ki at Progesterone receptor [1] is 1230 nM; at Androgen receptor, 676 nM. On Progesterone receptor [2], the IC50 was 2020 nM. Further, the inhibition came out at 94.5% in [3] and 87% in assay [4].
With `COC[C@]1(OC)CC[C@H]2[C@@H]3CCC4=CC(=O)CCC4=C3[C@@H](c3ccc(/C=N/O)cc3)C[C@@]21C` [ASOPRISNIL], the ED50 in the assay on Rattus norvegicus worked out at 0.31 mg/kg. The outcome with Oryctolagus cuniculus [5] and in the assay on Oryctolagus cuniculus [6] was Active.
With `C[C@@](c1ccc(F)cc1F)(c1c[nH]c2c(NS(C)(=O)=O)cccc12)C1CC1`, the Ki on Progesterone receptor [1] worked out at 464 nM; on Androgen receptor it was 211 nM. The IC50 at Progesterone receptor [2] was found to be 715 nM. Besides, the inhibition in assay [3] was 89.7%; in [4], 62.9%.
`CC#C[C@]1(O)CC[C@H]2[C@@H]3CCC4=CC(=O)CCC4=C3[C@@H](c3ccc(N(C)C)cc3)C[C@@]21C`: in the assay on Oryctolagus cuniculus [5], the result was Active. Besides, the outcome with Oryctolagus cuniculus [7] was inactive.

For orientation: Ki means a measure of affinity in units of concentration, obtained from inhibition or displacement. Usually IC50 stands for the concentration that inhibits the measured activity by half. A word on the inhibition: it is the percentage by which the read-out fell short of the control. The ED50 is the dose that gives a 50% effect, or the effect in half of the subjects.
